One block for each compound: values may come before it. Activity calls are given as the source filed them. The calls are words filed in the database; no cut-off is given here.
Key:
Format in all cases: functional
[1] = molecular target: T1, P2Y purinoceptor 6 (Homo sapiens, UniProt Q15077); experiment: Measure of Agonist Potency at human P2Y purinoceptor 6 (hP2Y6) stably expressed in […] astrocytoma cell; NE means no effect at 100 uM
In short: (§1)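 1321N1 cells stably expressing the human receptor were labelled overnight with 1 μCi [³H]myo-inositol per well in inositol-free DMEM. [³H]inositol phosphate formation was then measured over 10 min at 37 °C with 10 mM LiCl. EC50 came from a four-parameter logistic fit of full concentration-effect curves, averaged over 3–8 independent curves.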

[2] = molecular target: P2Y purinoceptor 1 (Meleagris gallopavo) (UniProt P49652); experiment: Measure of Agonist Potency at turkey Purinoceptor P2Y1 stably expressed in […] astrocytoma cell; NE means no effect at 100 uM
P2Y purinoceptor 1 (Meleagris gallopavo), sequence (P49652 whole entry): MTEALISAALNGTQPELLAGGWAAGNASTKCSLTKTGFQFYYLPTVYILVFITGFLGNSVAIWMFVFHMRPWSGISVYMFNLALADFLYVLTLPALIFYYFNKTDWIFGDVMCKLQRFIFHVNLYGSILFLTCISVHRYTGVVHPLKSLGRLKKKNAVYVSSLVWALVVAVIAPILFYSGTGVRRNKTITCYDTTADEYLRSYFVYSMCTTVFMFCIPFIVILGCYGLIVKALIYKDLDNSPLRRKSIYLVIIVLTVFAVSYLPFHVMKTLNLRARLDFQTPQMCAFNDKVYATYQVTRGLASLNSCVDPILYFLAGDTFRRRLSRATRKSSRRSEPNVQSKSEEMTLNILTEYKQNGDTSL

[3] = molecular target: T2, P2Y purinoceptor 4 (Homo sapiens, UniProt P51582); experiment: Measure of Agonist Potency at human P2Y purinoceptor 4 (hP2Y4) stably expressed in 131N1 astrocytoma cell; in short: as §1
T2 sequence (P51582 whole entry): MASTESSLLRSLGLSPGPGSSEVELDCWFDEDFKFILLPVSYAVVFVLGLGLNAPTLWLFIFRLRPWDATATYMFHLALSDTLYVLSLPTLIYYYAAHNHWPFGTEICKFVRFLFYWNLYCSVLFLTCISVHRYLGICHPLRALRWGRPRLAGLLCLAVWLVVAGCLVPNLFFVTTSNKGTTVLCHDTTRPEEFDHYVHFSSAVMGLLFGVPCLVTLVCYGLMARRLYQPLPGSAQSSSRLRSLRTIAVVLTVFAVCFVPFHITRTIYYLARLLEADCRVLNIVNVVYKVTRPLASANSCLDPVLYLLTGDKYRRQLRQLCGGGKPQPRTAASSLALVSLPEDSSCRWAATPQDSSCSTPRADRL

[4] = molecular target: T3, P2Y purinoceptor 11 (Homo sapiens) (UniProt Q96G91); experiment: Measure of Agonist Potency at human P2Y purinoceptor 11 (hP2Y11) stably expressed in […] astrocytoma cell at 10 uM; NE means no effect at 100 uM
T3 sequence (whole entry): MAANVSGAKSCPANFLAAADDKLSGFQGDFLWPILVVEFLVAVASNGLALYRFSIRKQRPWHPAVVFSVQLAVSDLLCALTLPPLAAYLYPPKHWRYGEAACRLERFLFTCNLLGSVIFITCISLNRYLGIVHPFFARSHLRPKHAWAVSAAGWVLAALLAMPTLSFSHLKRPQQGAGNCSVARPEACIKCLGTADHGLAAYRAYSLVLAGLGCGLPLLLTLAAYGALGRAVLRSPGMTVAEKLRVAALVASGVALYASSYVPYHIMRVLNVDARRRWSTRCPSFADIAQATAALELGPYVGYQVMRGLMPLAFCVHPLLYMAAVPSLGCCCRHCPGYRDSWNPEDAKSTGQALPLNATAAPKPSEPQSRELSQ

[5] = molecular target: P2Y purinoceptor 2 (Homo sapiens, UniProt P41231); experiment: Measure of Agonist Potency at human P2Y purinoceptor 2 (hP2Y2) stably expressed in […] astrocytoma cell; in short: as §1
P2Y purinoceptor 2, sequence (P41231 whole entry): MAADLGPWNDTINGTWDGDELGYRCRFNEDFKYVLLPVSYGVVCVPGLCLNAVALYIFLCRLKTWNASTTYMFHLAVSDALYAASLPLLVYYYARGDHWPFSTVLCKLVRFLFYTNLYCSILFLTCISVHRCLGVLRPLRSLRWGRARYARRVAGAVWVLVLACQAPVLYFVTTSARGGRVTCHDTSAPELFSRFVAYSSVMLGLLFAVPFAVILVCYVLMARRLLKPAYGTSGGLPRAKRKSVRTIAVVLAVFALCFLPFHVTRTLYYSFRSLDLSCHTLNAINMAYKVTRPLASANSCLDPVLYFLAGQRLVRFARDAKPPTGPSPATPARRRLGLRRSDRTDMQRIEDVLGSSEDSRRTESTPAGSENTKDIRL

[6] = molecular target: T1, P2Y purinoceptor 6; experiment: Measure of Agonist Potency at human P2Y purinoceptor 6 (hP2Y6) stably expressed in 131N1 astrocytoma cell
In short: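 Human P2Y6 stably expressed in 1321N1 astrocytoma cells; cells labelled overnight with 1 μCi/well [³H]myo-inositol in inositol-free DMEM. [³H]inositol phosphate formation measured next day over 10 min at 37 °C with 10 mM LiCl. Full concentration-effect curves fitted by four-parameter logistic equation; EC50 averaged from 3–8 independent curves (mean ± SE).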

[7] = molecular target: P2Y purinoceptor 1 (Meleagris gallopavo, UniProt P49652); experiment: Measure of Agonist Potency at turkey Purinoceptor P2Y1 stably expressed in 131N1 astrocytoma cell
P2Y purinoceptor 1 (Meleagris gallopavo, UniProt P49652), sequence (P49652 whole entry): as the sequence (P49652 whole entry) above

[8] = molecular target: P2Y purinoceptor 1 (Homo sapiens, UniProt P47900); experiment: Measure of Agonist Potency at human P2Y purinoceptor 1 (hP2Y1) stably expressed in […] astrocytoma cell; in short: as §1
P2Y purinoceptor 1 (Homo sapiens, UniProt P47900), sequence (P47900 whole entry): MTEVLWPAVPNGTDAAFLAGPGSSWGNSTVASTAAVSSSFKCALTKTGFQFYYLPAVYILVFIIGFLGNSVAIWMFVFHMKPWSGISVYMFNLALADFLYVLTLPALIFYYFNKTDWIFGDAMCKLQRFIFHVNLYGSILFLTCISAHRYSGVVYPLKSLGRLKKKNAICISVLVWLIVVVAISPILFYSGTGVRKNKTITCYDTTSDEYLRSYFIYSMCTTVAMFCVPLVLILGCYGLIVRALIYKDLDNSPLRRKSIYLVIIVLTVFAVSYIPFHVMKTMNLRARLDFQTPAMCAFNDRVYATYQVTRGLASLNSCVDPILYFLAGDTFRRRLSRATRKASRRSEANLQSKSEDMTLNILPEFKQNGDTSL

[9] = molecular target: T2, P2Y purinoceptor 4; experiment: Measure of % Agonist Potency at human P2Y purinoceptor 4 (hP2Y4) stably expressed in […] astrocytoma cell at 10 uM
[10] = molecular target: T3, P2Y purinoceptor 11 (Homo sapiens); experiment: Measure of Agonist Potency at human P2Y purinoceptor 11 (hP2Y11) stably expressed in […] astrocytoma cell at 10 uM
[11] = molecular target: T2, P2Y purinoceptor 4; experiment: Measure of Agonist Potency at human P2Y purinoceptor 4 (hP2Y4) stably expressed in […] astrocytoma cell; NE means no effect at 100 uM; in short: as §1

T1 sequence (Q15077 whole entry): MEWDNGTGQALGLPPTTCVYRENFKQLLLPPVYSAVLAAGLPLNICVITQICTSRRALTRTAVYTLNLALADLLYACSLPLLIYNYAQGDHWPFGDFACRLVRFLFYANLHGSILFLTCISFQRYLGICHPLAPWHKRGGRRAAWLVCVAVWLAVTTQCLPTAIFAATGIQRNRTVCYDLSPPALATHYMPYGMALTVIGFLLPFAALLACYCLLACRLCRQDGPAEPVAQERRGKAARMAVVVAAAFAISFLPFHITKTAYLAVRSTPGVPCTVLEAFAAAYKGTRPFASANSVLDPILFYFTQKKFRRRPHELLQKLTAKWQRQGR

NE [2]: inactive
Structure (SMILES): Nc1ncnc2c1ncn2[C@@H]1O[C@H](COP(=O)(O)O)[C@@H](O)[C@H]1O (stereo in doubt; form 2)

NE [2]: inactive
Structure (SMILES): Nc1ncnc2c1ncn2[C@@H]1O[C@H](COP(=O)(O)O)[C@@H](O)[C@H]1O (stereo in doubt; form 1)

EC50 [7]: 3500 nM
EC50 [8]: 7200 nM
Structure (SMILES): Nc1ncnc2c1ncn2[C@@H]1O[C@H](COP(=O)(O)O)[C@@H](O)[C@H]1O (stereo in doubt; form 4) [ADENOSINE PHOSPHATE]

EC50 [7]: 2800 nM
EC50 [8]: 1500 nM
Structure (SMILES): Nc1ncnc2c1ncn2[C@@H]1O[C@H](COP(=O)(O)O)[C@@H](O)[C@H]1O (stereo in doubt; form 3) [ADENOSINE PHOSPHATE]

NE [11]: inactive
NE [4]: inactive
Structure (SMILES): Nc1ncnc2c1ncn2[C@@H]1O[C@H](COP(=O)(O)O)[C@@H](O)[C@H]1O (stereo in doubt; form 4)

The next lines start with the compound.

Structure (SMILES): O=c1ccn(C2C(O)C(O)C3(COP(=O)(O)OP(=O)(O)O)CC23)c(=O)[nH]1 (stereo unspecified)
Agonist effect [1]: inactive

Structure (SMILES): O=c1ccn([C@H]2[C@H](O)[C@H](O)[C@]3(COP(=O)(O)OP(=O)(O)OP(=O)(O)O)C[C@H]23)c(=O)[nH]1 (stereo in doubt; form 2) [N-METHANOCARBA-UTP]
Agonist effect [1]: inactive
EC50 [3]: 85 nM
NE [4]: inactive
EC50 [5]: 15.9 nM

Structure (SMILES): O=c1ccn([C@@H]2O[C@H](COP(=O)(O)OP(=O)(O)O)[C@@H](O)[C@H]2O)c(=O)[nH]1 [URIDINE_DIPHOSPHATE]
EC50 [6]: 15 nM

Structure (SMILES): O=c1ccn(C2C(O)C(O)C3(COP(=O)(O)O)CC23)c(=O)[nH]1 (stereo unspecified)
Agonist effect [1]: inactive

Structure (SMILES): Nc1ncnc2c1ncn2[C@@]12C[C@H]1[C@H](COP(=O)(O)O)[C@@H](O)[C@H]2O
NE [2]: inactive

Structure (SMILES): Nc1ncnc2c1ncn2[C@H]1[C@H](O)[C@H](O)[C@]2(COP(=O)(O)OP(=O)(O)OP(=O)(O)O)C[C@H]12 (stereo in doubt; form 1)
Activity [9]: 32%
EC50 [7]: 14 nM
EC50 [5]: 91 nM
Activity [10]: 34.5%

Structure (SMILES): O=c1ccn(C2O[C@H](COP(=O)(O)O)[C@@H](O)[C@@H]2O)c(=O)[nH]1 (stereo partly specified)
Agonist effect [1]: inactive

Reference: ChEMBL document CHEMBL1135398, “Methanocarba modification of uracil and adenine nucleotides: high potency of Northern ring conformation at P2Y1, P2Y2, P2Y4, and P2Y11 but not P2Y6 receptors” (J Med Chem, 2002)
